Assay outcomes (PubChem BioAssay)
Rows were chosen to be rich in hits. Some 6% of all compounds tested hit in one or more screens of this group.
Pyk2 oligo antag – antagonists of human Pyk2 oligomerization. z-score (the deposit names both 25 µM and 10 µM). 99,000 tested, 0.83% active. Q14289. Q293 cells, Pyk2 FERM NanoBiT luminescence; active compounds read low;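 active = Z-score of -3 or lower, scaled per plate to the spread of control and sample wells; inactive = z-score above -3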;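 note: negative z-score means lost luminescence so less FERM oligomerization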
H69AR inhibit – growth inhibitors of human H69AR lung tumor cells | H69AR lung tumor viability, ATP luminescence, 72 h; active compounds read low | viability, % at 10 µM | 85,000 tested, 6% active;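 active = viability at or below 40%; inactive = viability above 40%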;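 note: multidrug resistant small cell line overexpressing MRP-1 efflux transporter; 100% = mean luminescence of untreated control wells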
F-actin modifier – alters cytoskeleton assembly in HUVEC cells; HUVEC TNFa F-actin phalloidin imaging, high content; inhibition, % at 2 µM; 91,000 tested, 0.18% active; AID 836;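 active = inhibition above the batch mean plus 3 SD and confirmed as a hit by visual image inspection, cut at about 30% in these data, passing the limit was not always enough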
Fibroblast inh – blocks proliferation of human lung fibroblasts. LL 47 human lung fibroblast viability, ATP luminescence; active compounds read low. viability, % at 10 µM. 85,000 tested, 1.1% active. AID 719;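 active = viability at or below 50% in the single dose screen; inactive = viability above 50%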;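 note: compound exposure lasted 72 h before the ATP readout; 100% = median luminescence of untreated cell-only wells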
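Test system: LL 47 human lung fibroblasts / Quantity: 1,150 cells in each well / Medium: IMEM growth medium with 15% fetal bovine serum / Incubation: 72 h compound exposure at 37 °C after overnight plating / Detection: CellTiter-Glo luminescence measuring cellular ATP / Read-out: % viability versus median cells-only luminescence / Benchmarks: cell-only wells, no compound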
HUVEC prolif 384 – inhibitors of human endothelial cell proliferation; HUVEC proliferation, CellTiter-Glo luminescence, 72 h; active compounds read low; viability, % at 10 µM (by protocol); 86,000 tested, 1.1% active; AID 648;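 active = viability at or below 30%; inactive = viability above 30%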;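 note: 100% = median luminescence of DMSO-only cell control wells on each plate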
Jurkat viability – cytotoxic compounds reducing Jurkat cell viability; Jurkat E6.1 viability, ATP luminescence, 48 h; 56,000 tested, 1.2% active; AID 463; inhibition, % at 4 µM;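 active = inhibition above the mean inhibition of all tested compounds plus 3 SD, cut at about 28% in these data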
* = called active by the depositor; . = not tested or not shown.

SMILES	Pyk2 oligo antag	H69AR inhibit	F-actin modifier	Fibroblast inh	HUVEC prolif 384	Jurkat viability
O=C(COc1ccc(S(=O)(=O)N2CCOCC2)cc1)Nc1ccc(Cl)c(C(F)(F)F)c1	-0.38	25.0*	-7.3	58.9	52.2	23.1
Cc1nc(N2CCC(C)CC2)c2oc3ccccc3c2n1	-0.29	33.6*	-15.8	97.0	82.0	.
CCCCCn1c(=O)[nH]c2cc(C(=O)NCc3ccc4c(c3)OCO4)ccc2c1=O	0.48	31.6*	13.5	88.7	59.2	.
COc1cc2nc(SCc3c(C)noc3C)n(CCC3=CCCCC3)c(=O)c2cc1OC	-1.61	26.7*	-20.1	86.1	71.5	-0.2
CCCN1C(=O)c2ccccc2NC1c1ccc(OC)cc1O (centres undefined)	0.04	107.5	-26.3	81.9	78.8	36.4*
CC(=O)NC1Sc2ccccc2N=C1c1ccccc1 (centres undefined)	-1.03	73.3	-35.5	89.5	83.3	-7.6
CCOC(=O)N1CCN(C(=O)c2ccc3c(=O)n4c(nc3c2)CCCCC4)CC1	.	99.9	7.3	101.4	97.4	0.2
C[C@@H]1C[C@H](Nc2ccccc2)c2ccccc2N1C(=O)c1cccnc1	0.55	19.5*	-3.2	94.2	88.6	.
CCOC(=O)CSc1ncnc2c1cnn2-c1ccccc1	0.85	92.9	66.0	99.6	82.4	-1.7
Cc1ccc(-n2ncc(C(=O)N3CCc4ccccc4C3)c2NC(=O)c2ccco2)cc1C	0.56	25.6*	-7.7	103.3	87.4	2.6
Cc1ccc(Nc2nc(Nc3ccc(C)cc3)nc(SC3=NCCS3)n2)cc1	-1.54	10.6*	2.7	88.1	75.7	.
O=[N+]([O-])c1ccc(N2CCCC2)cc1NC(c1ccccc1)c1ccccc1	-1.77	.	-7.2	.	.	.
NC(=O)c1c(NC(=O)c2cc3ccccc3o2)sc2c1CCC2	-0.78	23.7*	22.7	82.0	62.1	-5.8
O=C(N/C=N/O)C1=NOC(CNc2ncc(C(F)(F)F)cc2Cl)C1 (centres undefined)	-0.77	99.4	-0.3	103.6	88.7	.
COC(=O)C(C)Sc1nc(-c2ccc(OC)cc2)nc2c1c(=O)n(C)c(=O)n2C (centres undefined)	.	71.3	10.0	101.9	102.4	-0.4
COc1cc(-c2nnc3sc(-c4cccs4)nn23)cc(OC)c1OC	-0.11	20.8*	.	54.0	80.4	9.3
CC(C)c1nc(N2CCOCC2)c(C#N)c2c1CCC2	-0.8	90.7	27.7	94.2	102.1	.
Cc1cc(C)c(-n2c(C)cc(/C=C3/NC(=O)NC3=O)c2C)c(C)c1	.	17.1*	-23.0	90.2	74.4	.
OCCOCCn1c2ccccc2c2ccccc21	0.31	88.3	-7.6	91.4	90.6	3.6
Cc1ccccc1-n1nc(C(=O)c2cccs2)cc(-c2nc3ccccc3[nH]2)c1=N	-2.91	37.8*	22.7	78.0	71.5	.
Cc1ccc(C)c(S(=O)(=O)N2CCC(c3nc4c(nnn4Cc4ccc(F)cc4)c(=O)[nH]3)CC2)c1	0.62	44.5	.	96.3	63.3	-8.9
CN(C)C(=O)CCc1nc2sc3c(c2c(=O)[nH]1)CCCC3	0.06	91.4	-6.3	103.7	101.2	.
Cc1cc(NC(=O)CSc2n[nH]c(CC(C)C)n2)no1	-0.53	88.9	13.1	97.3	94.2	-4.2
CCOC(=O)C1=C(C)NC(SCC(=O)Nc2cc(C)on2)=C(C#N)C1c1cccs1 (centres undefined)	-0.56	63.0	-5.7	88.4	72.7	-7.0
CCC(=O)Nc1nonc1-c1nc2ccccc2n1Cc1ccc(Cl)c(Cl)c1	.	16.0*	.	85.0	38.5	-4.2
SMILES	Pyk2 oligo antag	H69AR inhibit	F-actin modifier	Fibroblast inh	HUVEC prolif 384	Jurkat viability
CC1(C)CC(=O)C2=C(C1)NC(=O)CC2c1ccc(N(CCC#N)CCC#N)cc1 (centres undefined)	-0.04	92.3	.	95.7	91.2	-1.7
CCc1nnc(NC(=O)CSc2nccn2-c2cccc(C)c2C)s1	.	18.3*	5.2	90.6	82.1	31.5
COc1ccccc1-n1c(=O)oc2ccc(Cl)cc2c1=O	-0.37	1.5*	6.4	50.4	20.1*	18.6
CC(O)/C=C/c1ccc2ccccc2n1 (centres undefined)	-0.38	23.4*	.	70.8	70.4	15.0
CC(C)NC(=O)CC(c1ccccc1)c1cc(Br)ccc1O (centres undefined)	-0.21	101.1	0.0	97.9	76.4	.
O=C1NCCCc2c1oc1ccc(O)cc21	-0.37	65.4	-8.0	104.8	101.8	1.0
COc1cccc(NC(=O)CSc2nnc(Cc3cccs3)n2-c2ccc(C)cc2)c1	-3.16*	87.2	-8.8	106.0	94.6	.
COC(=O)c1ccc2c(=O)n(CCCN3CCOCC3)c(=S)[nH]c2c1	1.21	85.8	-2.1	97.1	95.0	-4.7
Cn1cc(C(=O)c2ccc(Cl)cc2Cl)cc1C(=O)N/N=C(\N)COc1cccc(C(F)(F)F)c1	0.95	27.0*	-8.1	77.4	69.1	.
CC1CCCC(C)N1C(=O)c1cccc2c1-c1ccccc1/C2=N/O (centres undefined)	-3.28*	80.3	-9.7	88.0	48.2	.
Cc1cccc(CCNC(=O)C2CCN(S(=O)(=O)c3c(C)nn(C)c3C)CC2)c1	0.2	85.7	-8.0	83.6	81.5	5.2
COc1ccc(-c2cc(C(F)(F)F)nc(SCCC(=O)N3CCOCC3)n2)cc1	0.04	38.5*	-3.0	.	104.3	1.0
CCNC(=O)CSc1nnc(-c2ccc(OC)cc2)n1CC(C)C	0.84	100.7	7.3	111.7	95.5	.
O=C(Nc1cnn(Cc2ccc(Cl)cc2Cl)c1)c1noc2c1CCCC2	.	84.3	.	105.5	87.0	2.1
Cc1nc2c3cc(Cl)ccc3n(CCN3CCCCC3)c2s1	-0.83	26.0*	-13.8	49.0*	46.5	.
COc1ccccc1-c1nnc(Sc2nc([N+](=O)[O-])nn2C)o1	-0.84	2.8*	1.9	63.8	59.5	.
COc1cccc(N(C(=O)Cn2nnc(-c3ccc(C)cc3)n2)C(C(=O)NC(C)(C)C)c2c[nH]c3ccccc23)c1 (centres undefined)	0.34	.	24.3	.	.	.
CCOC(=O)c1c(C)n(CC(O)c2ccccc2)c2ccc(O)cc12 (centres undefined)	-3.05*	66.2	-14.0	87.9	73.3	14.1
Cc1ccc(N(Cc2ccc(C(=O)NC3CCCCC3)cc2)S(C)(=O)=O)cc1C	-1.1	19.2*	.	90.7	62.1	.
CN(C(=O)c1ccccc1Cl)C1CCCCC1	0	92.0	-16.6	95.1	93.6	-6.3
COC(=O)c1sc(NC(=O)CCCn2nc([N+](=O)[O-])cc2C)c(C(=O)OC)c1C	0.1	.	.	.	.	.
CCc1nc(N)c(C#N)c(-c2ccc(O)c(OC)c2)c1C	-1.22	82.2	-12.8	101.9	102.1	-2.7
COc1ccc(Nc2nc(N3CCCCC3)nc3ccccc23)c(OC)c1	-1.39	9.0*	-0.4	76.6	72.5	.
Cc1ccc(-n2c(=O)[nH]cc(C(=O)Nc3ccc4c(c3)OCO4)c2=O)cc1C	.	101.9	.	102.8	102.7	2.9
O=Cc1cn(CC(=O)N2CCOCC2)c2ccccc12	0.31	96.5	9.9	96.2	92.2	.
O=C(COc1ccc(S(=O)(=O)N2CCOCC2)cc1)Nc1ccc2c(c1)OCCO2	0.95	.	6.4	92.2	93.8	-1.6
